Consider 22 molecules from ChEMBL document CHEMBL4261550, “Triazolopyrimidines identified as reversible myeloperoxidase inhibitors” (Medchemcomm, 2017).

Series [1] can be described thus: Hypochlorus scavenging activity at 10 uM in presence of sodium hypochlorite after 15 mins by APF dye based fluorescence assay relative to control. It counts as functional. The procedure, abridged:
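NaOCl-scavenger counterscreen in 1536-well format: 50 μM NaOCl in place of MPO with APF reagent, compound 10 μM final; fluorescence intensity read after 15 min incubation; ≥20% loss of fluorescence flagged as interference.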

The target in series [2] is T1, Myeloperoxidase (Homo sapiens) (UniProt P05164).
T1 sequence (whole entry): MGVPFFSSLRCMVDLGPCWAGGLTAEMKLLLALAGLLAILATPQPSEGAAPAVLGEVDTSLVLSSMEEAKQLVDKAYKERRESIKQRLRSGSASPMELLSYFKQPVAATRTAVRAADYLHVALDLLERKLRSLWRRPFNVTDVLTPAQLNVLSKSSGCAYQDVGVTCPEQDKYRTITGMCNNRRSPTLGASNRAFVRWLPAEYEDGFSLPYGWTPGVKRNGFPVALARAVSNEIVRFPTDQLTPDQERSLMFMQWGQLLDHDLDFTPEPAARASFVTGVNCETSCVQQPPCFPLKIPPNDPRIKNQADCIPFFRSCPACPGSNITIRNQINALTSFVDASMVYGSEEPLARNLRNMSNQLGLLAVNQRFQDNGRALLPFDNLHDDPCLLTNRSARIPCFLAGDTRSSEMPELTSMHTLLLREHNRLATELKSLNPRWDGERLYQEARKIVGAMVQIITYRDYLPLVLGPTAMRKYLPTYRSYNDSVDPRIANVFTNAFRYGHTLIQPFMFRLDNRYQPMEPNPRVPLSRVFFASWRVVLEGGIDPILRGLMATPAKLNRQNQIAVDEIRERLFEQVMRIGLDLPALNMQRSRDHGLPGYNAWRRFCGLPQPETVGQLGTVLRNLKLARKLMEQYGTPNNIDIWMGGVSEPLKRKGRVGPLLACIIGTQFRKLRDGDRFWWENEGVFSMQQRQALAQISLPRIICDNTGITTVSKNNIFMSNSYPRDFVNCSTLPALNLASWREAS
The series is described as follows: Ratio of IC50 for human MPO chlorination preincubated for 10 mins to IC50 for human MPO chlorination without preincubation.

In series [3] the target is T1, Myeloperoxidase (Homo sapiens). As to the kind of experiment: Inhibition of human MPO assessed as reduction in enzyme-mediated chlorination by measuring reduction in HOCl formation at 10 uM preincubated for 10 mins followed by H2O2/NaCl addition and measured at 30 secs time interval for 5 mins by APF dye based fluorescence assay relative to control. An outline of the steps:
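HTS APF chlorination, 1536-well: 1.75 nM human MPO with 20 μM H2O2 final, compound 10 μM final, preincubated 10 min; APF reagent added, fluorescence 485/535 nm read every 30 s for 5 min; slope normalized to DMSO (0%) and no-MPO wells (100% inhibition).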

Series [4] in a line: Redox activity assessed as conversion of resazurin reagent to resorufin at 10 uM after 30 mins by fluorescence assay relative to control. It counts as physicochemical. The note with it: 0.5 h. The procedure, abridged: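 Redox counterscreen: compound 10 μM final incubated with 5 μM resazurin reagent (final) 30 min; fluorescence intensity read; normalized to a reactive styrylpyrimidotriazinedione standard at 10 μM as 100%.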
Background: The colour change of resazurin is a common sign of viable cells or microbes.

In another series the target is T2, Thyroid peroxidase (Homo sapiens, UniProt P07202).
T2 sequence (P07202 whole entry): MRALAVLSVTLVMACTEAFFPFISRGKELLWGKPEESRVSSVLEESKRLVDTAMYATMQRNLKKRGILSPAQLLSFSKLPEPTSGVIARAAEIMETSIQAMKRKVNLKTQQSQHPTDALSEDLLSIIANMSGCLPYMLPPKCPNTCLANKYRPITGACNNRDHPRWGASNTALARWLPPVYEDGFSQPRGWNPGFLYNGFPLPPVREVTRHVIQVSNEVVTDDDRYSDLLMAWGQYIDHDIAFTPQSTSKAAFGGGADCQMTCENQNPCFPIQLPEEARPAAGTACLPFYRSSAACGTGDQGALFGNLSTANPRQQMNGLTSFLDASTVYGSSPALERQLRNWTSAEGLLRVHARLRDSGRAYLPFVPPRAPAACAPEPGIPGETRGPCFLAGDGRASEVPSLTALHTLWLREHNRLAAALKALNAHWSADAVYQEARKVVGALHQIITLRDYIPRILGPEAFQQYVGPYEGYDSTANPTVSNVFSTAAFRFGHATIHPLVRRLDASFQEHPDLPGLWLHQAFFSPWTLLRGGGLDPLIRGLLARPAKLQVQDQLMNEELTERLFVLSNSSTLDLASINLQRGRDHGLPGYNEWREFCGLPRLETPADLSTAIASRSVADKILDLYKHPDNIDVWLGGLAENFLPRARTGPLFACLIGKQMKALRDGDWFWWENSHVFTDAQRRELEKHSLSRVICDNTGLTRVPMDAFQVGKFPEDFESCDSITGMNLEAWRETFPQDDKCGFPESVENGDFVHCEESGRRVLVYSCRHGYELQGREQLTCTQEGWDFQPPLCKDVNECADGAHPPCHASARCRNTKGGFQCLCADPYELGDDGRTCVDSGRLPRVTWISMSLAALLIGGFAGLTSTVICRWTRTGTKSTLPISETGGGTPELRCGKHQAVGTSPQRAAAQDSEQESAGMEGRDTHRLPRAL
The series is described as follows: Inhibition of recombinant human C-terminal His6-tagged TPO (15 to 839 residues) expressed in baculovirus infected insect cells assessed as reduction in H2O2-catalyzed 3,5-iodo tyrosine formation using 3-iodotyrosine and potassium iodide preincubated for 10 mins followed by 3,5-iodo tyrosine/potassium iodide/H2O2 addition and measured after 15 mins. The procedure, abridged: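 TPO residues 15–839 with C-terminal His6, baculovirus/T. ni expressed, purified by Ni affinity, anion exchange and size exclusion; 4.0 nM in 100 mM KPi pH 7.4, 10 min rt preincubation with inhibitor; then 400 μM KI/240 μM 3-iodotyrosine mix and 20 μM H2O2 (added solutions); 3,5-iodotyrosine formation monitored.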

The target in series [5] is T3, Myeloperoxidase (Homo sapiens, UniProt P05164).
T3 sequence (P05164 whole entry): T1 sequence (whole entry)
The series is described as follows: Inhibition of MPO in human neutrophils assessed as reduction in PMA-stimulated HOCl production incubated for 3 mins and measured for 25 mins by luminol reagent based luminescence assay. An outline of the steps:
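Neutrophils from healthy donors isolated by dextran sedimentation then Ficoll-Paque, resuspended in HBSS; 1.106 cells/mL stimulated with 100 nM PMA; inhibitor 22 μM down to 1 nM (1:3, 10 doses) in 10% ethanol/50% PEG/40% water, 3 min at rt; luminol 100 μM final, read 25 min at 37 °C; rate taken from initial linear region.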

Series [6] addresses T3, Myeloperoxidase. The series is described as follows: Inhibition of human MPO assessed as reduction in enzyme-mediated chlorination by measuring reduction in HOCl formation preincubated for 10 mins followed by H2O2/NaCl addition and measured at 30 secs time interval for 5 mins by APF dye based fluorescence assay.
The target in series [7] is T3, Myeloperoxidase. As to the kind of experiment: Inhibition of human MPO assessed as reduction in enzyme-mediated chlorination by measuring reduction in HOCl formation in presence of H2O2/NaCl measured at 30 secs time interval for 5 mins by APF dye based fluorescence assay.
The target of series [8] is T3, Myeloperoxidase. As to the kind of experiment: Inhibition of human MPO peroxidase activity in presence of H2O2 measured at 30 secs time interval for 5 mins by amplex red reagent based fluorescence assay.
The target in series [9] is T1, Myeloperoxidase (Homo sapiens). The series is described as follows: Irreversible inhibition of human MPO peroxidase activity at 20 nM preincubated for up to 30 mins followed by H2O2 addition and 2 to 10 times compound dilution measured at 30 secs time interval for 5 mins by amplex red reagent based fluorescence assay. An outline of the steps: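 MPO (20 nM, phosphate buffer) was preincubated with inhibitor and 100 nM H2O2 for 2, 10, 20 and 30 min. Inhibitor was at 5x–10x the Amplex Red IC50 when that IC50 was > 1 μM, or 2–10x the enzyme concentration when it was < 1 μM. Controls were peroxide with 0.2% DMSO, and 4-hydroxybenzoic acid hydrazide. Unbound inhibitor was removed on a G50 spin column. Flow-through was assayed by Amplex Red, and the initial rate gave % activity remaining versus control. Runs were repeated with 100 mM NaCl and 150 μM L-methionine.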

Series [10] has the same target. As to the kind of experiment: Substrate activity at human MPO assessed as reversion of enzyme to resting state at 80 uM in presence of H2O2 by stopped flow assay. The procedure, abridged:
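Stopped-flow at 25 °C: syringe 1 with 2 μM MPO and 5 μM H2O2 in phosphate buffer, syringe 2 with inhibitor and 5 μM H2O2; equal volumes rapidly mixed, spectra acquired in PDA mode to follow several MPO species; representative of numerous replicates.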

Active and inactive are the calls of the source. No cut-off for these calls is given here.

The term inhibition denotes the share of the control response that was lost under treatment. By IC50 is commonly meant the concentration needed to halve the response being measured. For `O=c1[nH]c(=S)n(C[C@H]2CCCO2)c2nc[nH]c12`, the Activity in series [1] is under 20%; in series [4], “Not Active”. Further, the Ratio IC50 in series [2] worked out at 6. Also, in series [3], the inhibition is 30%. Besides, the IC50 on Thyroid peroxidase turned out to be 3.9 µM; at Myeloperoxidase [5] it was 1000 nM; on Myeloperoxidase [6] it was 9 nM; at Myeloperoxidase [7], 56 nM; on Myeloperoxidase [8], 12 nM.
As to `Nc1nc(OCc2ccc(F)cc2)c2nn[nH]c2n1`, the IC50 on Myeloperoxidase [6] was determined as 47 nM.
Still for that read-out and setting: next, `Cc1ccc(COc2nc(N)nc3[nH]nnc23)cc1`: 510 nM.
For the molecule `NNC(=O)c1ccc(O)cc1`, the inhibition entry in series [9] was “Active”.
`Nc1nc(OCCc2ccccc2)c2nn[nH]c2n1`: on Myeloperoxidase [6], the IC50 came to 630 nM.
The same measure, in the same setting: next, `Nc1nc(OCc2ccccc2)c2[nH]cnc2n1` [6-O-BENZYLGUANINE]: over 13000 nM; `Nc1nc(OCc2cccc(OC(F)F)c2)c2nn[nH]c2n1`: 200 nM; `Nc1nc(OCc2ccccc2)c2[nH]c(O)nc2n1`: over 13000 nM.
Still for that read-out and setting: next, `Nc1nc(Oc2ccccc2)c2nn[nH]c2n1`: over 13000 nM; `Nc1nc(OCc2ccc(C(F)(F)F)cc2)c2nn[nH]c2n1`: 140 nM.
`N[C@@H](Cc1c[nH]c2ccccc12)C(=O)OCc1ccccc1`: the Activity was under 20% in series [1] and “Not Active” in series [4]. Also, in series [3], the inhibition amounted to 30%. For the same molecule, the outcome in [10] was Active. Moreover, the figures for the IC50 on Myeloperoxidase [6], at Myeloperoxidase [7] and on Myeloperoxidase [8] were 200 nM, 110 nM and over 13000 nM, respectively.
`Cc1ccccc1COc1nc(N)nc2[nH]nnc12`: the IC50 at Myeloperoxidase [6] came to 470 nM.
As to `Nc1nc(OCc2ccccc2F)c2nn[nH]c2n1`, the IC50 on Myeloperoxidase [6] worked out at 78 nM.
Still for that read-out and setting: next, `Nc1nc(OCc2ccccc2)c2cn[nH]c2n1`: over 13000 nM; `Nc1nc(OCc2cccc(F)c2)c2nn[nH]c2n1`: 40 nM.
Same read-out and setting: next, `Nc1nc(OCc2ccccc2Cl)c2nn[nH]c2n1`: 180 nM; `COc1cccc(COc2nc(N)nc3[nH]nnc23)c1`: 490 nM; `c1ccc(COc2ncnc3[nH]nnc23)cc1`: over 13000 nM.
With `Nc1nc(OCc2cccc(Cl)c2)c2nn[nH]c2n1`, the IC50 on Myeloperoxidase [6] turned out to be 200 nM.
On the same count and under the same terms, next, `Oc1nc(OCc2ccccc2)c2nn[nH]c2n1`: over 13000 nM; `Cn1nnc2c(OCc3ccccc3)nc(N)nc21`: over 13000 nM.
In the case of `CCNc1nc(OCc2ccccc2)c2nn[nH]c2n1`, the IC50 on Myeloperoxidase [6] was found to be 2900 nM.
